High-throughput results: PubChem, several laboratories
This is a sample that favours compounds with a hit; in the whole collection about 1.7% have one here.
Vif imaging = blocks HIV Vif function. HEK293T cells, Vif self-association by quenched fluorescence, imaging, 24 h. inhibition, % at 7.49 µM. 340,000 tested, 0.35% active; in the data active = inhibition above about 50%, passing the limit was not always enough; inconclusive = no clear call, values can overlap the other calls; inactive = below about 31%
DSG3 Ab inh = human desmoglein-3 autoantibody binding inhibition | P32926 | DSG3-coupled beads, scFv-anti-DSG3-GFP binding, flow cytometry; hits give low values | binding (percent of control), % at 10 µM | 310,000 tested, 0.48% active;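 active = binding more than 3 SD below its plate's average and above zero; inconclusive = below that plate limit but binding exactly zero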;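 note: hits lower antibody fragment binding to DSG3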
Target sequence (P32926 whole entry, looked up, the tested form may be a part): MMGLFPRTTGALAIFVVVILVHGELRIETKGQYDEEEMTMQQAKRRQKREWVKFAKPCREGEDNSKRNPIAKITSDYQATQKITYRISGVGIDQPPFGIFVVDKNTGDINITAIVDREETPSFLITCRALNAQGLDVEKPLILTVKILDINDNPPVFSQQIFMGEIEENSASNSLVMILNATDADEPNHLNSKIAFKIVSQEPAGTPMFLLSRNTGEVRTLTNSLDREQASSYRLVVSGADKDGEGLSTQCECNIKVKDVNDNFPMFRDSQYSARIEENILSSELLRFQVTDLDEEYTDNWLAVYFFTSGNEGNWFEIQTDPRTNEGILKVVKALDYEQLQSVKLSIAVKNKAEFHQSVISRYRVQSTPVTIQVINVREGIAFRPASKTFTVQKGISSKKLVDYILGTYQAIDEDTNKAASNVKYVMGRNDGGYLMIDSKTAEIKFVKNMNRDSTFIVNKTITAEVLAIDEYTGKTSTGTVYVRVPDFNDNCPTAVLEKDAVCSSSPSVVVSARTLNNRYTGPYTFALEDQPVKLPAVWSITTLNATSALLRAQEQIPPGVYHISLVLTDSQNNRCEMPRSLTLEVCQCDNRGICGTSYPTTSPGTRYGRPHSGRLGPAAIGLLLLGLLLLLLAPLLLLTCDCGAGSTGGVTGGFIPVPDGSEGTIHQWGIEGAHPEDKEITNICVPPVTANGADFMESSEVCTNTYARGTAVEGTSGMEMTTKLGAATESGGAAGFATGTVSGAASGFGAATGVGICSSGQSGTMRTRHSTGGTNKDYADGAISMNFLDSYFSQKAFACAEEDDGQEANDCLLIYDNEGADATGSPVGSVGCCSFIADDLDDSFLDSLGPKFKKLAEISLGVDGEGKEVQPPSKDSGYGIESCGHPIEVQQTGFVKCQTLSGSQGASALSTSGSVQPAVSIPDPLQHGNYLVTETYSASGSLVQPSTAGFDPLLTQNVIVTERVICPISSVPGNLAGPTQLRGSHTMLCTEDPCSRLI
Myeloid diff 2 = promotes myeloid progenitor differentiation | ER-HoxA9 myeloid progenitors, lysozyme-GFP differentiation, flow cytometry | calls only at 10 µM | 360,000 tested, 1% active;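 active = normalized GFP-positive differentiation at or above the plate's own cutoff, the solvent-only control mean plus 3 SD; inconclusive = no clear call, values can overlap the other calls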;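 note: cells exposed to compound for four days before flow analysis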
T cell modulator = modulates CD8 T cell binding to vesicles; 2C CD8+ T cell-vesicle binding, flow cytometry; hits give low values; response (vesicle binding), % at 7 µM; 330,000 tested, 0.068% active; AID 2052;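 active = response, share of CD8 T cells binding vesicles, and their 90th percentile fluorescence all below set limits, cut at about 80% in these data, passing the limit was not always enough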;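 note: values below 100% mean blocked vesicle binding to the CD8+ T cells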
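Material: 2C TCR transgenic mouse naive CD8+ T cells, MACS-purified. Also added: QL9-charged Drosophila Ld/ICAM-1/B7-1 vesicles. Timing: binding 1.5 h at 37 °C. Measured by: high-throughput flow cytometry with anti-B7-1 and anti-CD8 staining. Read-out: percent CD8+ FL2 mean versus row control. Controls: Unloaded micro-vesicles (low), QL9 vesicles with 0.7% DMSO (high).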
Numbers without * were called inactive; i = inactive; u = inconclusive; x = not tested or not shown; + = active, no number.

SMILES | Vif imaging | DSG3 Ab inh | Myeloid diff 2 | T cell modulator
CC(OC(=O)CSc1ccc(F)cc1)C(=O)NC1(C#N)CCCCC1 (stereo unspecified) | -3.8 | 100.2 | i | 393.0
NC(CCc1ccccc1)c1csc(Nc2ccc(C(=O)c3ccccc3)cc2)n1 (stereo unspecified) | 56.8* | x | i | x
C[C@]12CC[C@H]3C(=CCc4cc(O)ccc43)[C@@H]1CCC2=O | 0.4 | 104.2 | + | 555.7
Cc1ccc(CS(=O)(=O)c2ccc(C(=O)N3CCCCC3)cc2[N+](=O)[O-])cc1 | -2.6 | 115.4 | i | 257.9
COc1cc(/C=C2/C(=N)N3C=CSC3=NC2=O)ccc1OCCCOc1ccccc1C | 10.8 | 126.1 | i | 343.0
CC1(C)NC(=O)N(CCC(=O)Nc2ccc(C(C)(C)C)cc2)C1=O | 13.3 | 99.9 | i | x
Nc1ccc2nc(-c3ccccc3)cnc2c1 | u | 101.9 | + | 476.3
O=C(N/N=C/c1cccc(OC(=O)c2ccccc2Cl)c1)c1cccnc1 | 7.6 | x | i | 0.0*
CCOC1CCCC(n2cnc3c(=S)nc[nH]c32)O1 (stereo unspecified) | -4.6 | 119.4 | u | x
N=c1oc2c3c4c(cc2cc1C(=O)Nc1ccccc1)CCCN4CCC3 | x | 105.0 | + | i
Cc1ccc(S(=O)(=O)Nc2c(C)nc3nc(C)[nH]n3c2=O)c(C)c1 | 63.8* | 103.5 | i | 217.7
O=C(NCc1ccco1)c1ccc(Cl)nc1 | 7.4 | 78.3* | i | 381.3
CC(C)OC(=O)c1cc(C(=O)c2cc(F)ccc2O)coc1=N | -7.1 | 104.5 | + | 464.7
O=C(CC(=O)N1CCOCC1)N1CCOCC1 | -2.6 | 112.6 | i | x
Cc1ccc(S(=O)(=O)N(CC(=O)N=Nc2c(O)[nH]c3ccccc23)c2cccc(C)c2)cc1 | -1.5 | 84.8* | i | 240.7
CN(C1=NS(=O)(=O)N=C(N(C)c2ccccc2)O1)c1ccccc1 | 11.4 | 109.7 | i | x
CCCCNC(=O)c1nc(-c2ccncc2)oc1-c1ccccc1 | -0.5 | x | i | x
Cc1ccn2c(C(=O)N/N=C\c3ccccc3[N+](=O)[O-])c(C)nc2c1 | 3.2 | 93.6 | + | 415.2
CC(C)(C)c1ccc(C2=NC(=O)C(CC(=O)O)S2)cc1 (stereo unspecified) | 16.3 | 110.3 | + | 466.5
COC(=O)[C@H](C)N(Cc1ccc(Cl)c(Cl)c1)S(=O)(=O)CCN1CCN(c2ccccc2)CC1 | 9.8 | 98.4 | i | x
COc1ccc(-n2c(SCC(=O)Nc3ccc4c(c3)OCO4)nc3ccccc3c2=O)cc1 | 37.8 | 92.8 | + | 158.4
Cc1cccc2cc(COC(=O)C3CCCO3)c(=O)[nH]c12 (stereo unspecified) | 1.8 | 99.4 | x | 198.0
COc1cc2c(C#N)c(N3CCCCC3)nc(N)c2c(N)n1 | 2.1 | 111.8 | i | 196.4
CCn1c(SCC(=O)Nc2cc(C)on2)nnc1-c1ccc(OC)cc1 | 50.1* | 84.2 | i | 316.1
CCOC(=O)c1c(C)[nH]c(C)c1S(=O)(=O)NCCc1ccc(SC)cc1 | 18.4 | 102.0 | i | 258.6
SMILES | Vif imaging | DSG3 Ab inh | Myeloid diff 2 | T cell modulator
Cc1ccc(/C(O)=C/c2nc3cc(C)ccc3oc2=O)cc1 | 2.8 | 99.0 | i | 355.7
COc1ccc(C2C(C#N)=C(N)OC(C(C)(C)C)=C2C#N)cc1OC (stereo unspecified) | -6.7 | 101.6 | i | 418.3
COc1cccc(C(=O)N2CCN(C(=O)C3COc4ccccc4O3)CC2)c1 (stereo unspecified) | 1.2 | 96.0 | i | 934.4
CCCCc1ccc(NC(=O)c2ccc(NS(C)(=O)=O)cc2)cc1 | -4.3 | 90.8 | + | 197.1
CCCN1C(=O)/C(=C/c2c(NCCCOCC)nc3c(C)cccn3c2=O)SC1=S | 0.9 | 144.0 | + | x
CC(=O)c1ccc(NC(=O)CSc2ccc(-c3ccc4c(c3)OCO4)nn2)cc1 | 14.8 | 98.5 | i | 256.7
CN(C)CCCNC(=O)/C(=C/c1ccc(-c2ccc([N+](=O)[O-])cc2)o1)NC(=O)c1ccccc1 | 32.2 | 118.1 | + | 402.9
CCN(C[C@H]1N[C@@](CC)(C(=O)OC)[C@H]2C(=O)N(Cc3ccccc3)C(=O)[C@@H]12)C(=O)Nc1ccc(OC)cc1 | x | 100.0 | + | 536.0
CCOC(=O)/C(C#N)=C/C=C1\C=Cc2ccccc2N1CC | -3.4 | 109.8 | + | 324.1
CC(=O)c1cccc(NC(=O)c2cccc3c(-c4cccnc4)coc23)c1 | -5.8 | x | i | x
Cc1nc(-c2ccccc2)sc1C(=O)NS(=O)(=O)c1ccc(CN2CCN(c3ccccc3)CC2)cc1 | x | x | i | x
CS(=O)(=O)c1ccc(Cl)c(C(=O)Nc2ccc3nc(N4CCOCC4)sc3c2)c1 | 4.6 | 97.5 | i | 404.1
CC1(C)Cc2nc3sc4c(=O)[nH]cnc4c3cc2CS1 | x | 79.5* | i | 198.6
O=C(CSc1nc2ccccc2n1-c1ccccc1)Nc1ncc(Cl)cc1Cl | -14.8 | 111.6 | i | 271.9
COc1ccc(C(CNC(=O)c2cccc(S(=O)(=O)Nc3ccc(F)cc3)c2)N2CCCCC2)cc1 (stereo unspecified) | -8.5 | 107.3 | i | x
NC(=O)c1c(NC(=O)c2cccnc2Cl)sc2c1CCCC2 | 7.2 | 119.5 | i | 0.0*
COC(=O)c1ccc(C2NC(=S)N(c3ccccc3)C(C)=C2C(=O)Nc2ccccc2OC)cc1 (stereo unspecified) | -1.3 | -8.8* | i | 377.8
CCOC(=O)Nc1oc2ccccc2c(=O)c1CN1CCOCC1 | 53.7* | 104.0 | i | 335.1
CC(=O)Nc1cccc(NC(=O)c2cc(-c3ccccn3)nc3ccc(Cl)cc23)c1 | 69.8* | 112.5 | i | 179.1
Cc1cc(NC(=O)COC(=O)C2CSC3(C)CCC(=O)N23)ccc1Br (stereo unspecified) | -0.2 | 97.9 | i | 169.3
NC(Cc1ccccc1)c1csc(NC(=O)Nc2ccccc2Oc2ccccc2)n1 (stereo unspecified) | -7.0 | x | + | x
O=c1c2ccccc2sn1-c1ccccc1F | 5.4 | x | i | x
COc1cc(OC)c(N(C)S(=O)(=O)c2cccc(C(=O)OCC(=O)N(C)C3CCCCC3)c2)cc1Cl | 11.9 | 105.5 | i | x
COc1cc(S(=O)(=O)N(Cc2ccco2)C2CCCC2)ccc1-n1cnnn1 | 5.4 | 101.9 | i | 745.0
CCn1c(-c2csc(-c3ccc(Cl)cc3)n2)n[nH]c1=S | 2.8 | 98.8 | i | 196.7
SMILES | Vif imaging | DSG3 Ab inh | Myeloid diff 2 | T cell modulator
CSC[C@H]1CN(Cc2ccccc2)C(=O)[C@@H]1CC(=O)Nc1ccc(Br)cc1 | 0.3 | x | i | x
O=c1c2ccccc2sn1-c1ccc(S(=O)(=O)N2CCCC2)cc1 | x | 61.8* | i | 371.5
Oc1ccc(C[C@@H]2CNCCN2CCc2cc(C(F)(F)F)cc(C(F)(F)F)c2)cc1 | x | 105.9 | + | 421.4
Cc1ccc(NC(=O)CSc2nnc(-c3ccco3)n2N)cc1F | 8.2 | 101.7 | + | 319.7
C[C@H](CO)N1C[C@H](C)[C@@H](CN(C)S(=O)(=O)c2cccc(F)c2)Oc2ncc(Br)cc2C1=O | 4.8 | 108.4 | i | x
Cc1cc(C)nc(NS(=O)(=O)c2ccc(NS(=O)(=O)c3ccsc3)cc2)n1 | 74.4* | 108.2 | i | 291.8
